According to ChEMBL document CHEMBL1139822, “Cytotoxicity of the novel spin trapping compound 5-ethoxycarbonyl-3,5-dimethyl-pyrroline N-oxide (3,5-EDPO) and its derivatives” (Bioorg Med Chem Lett, 2007):

Key:
Hepatocyte [1] = assay: Cytotoxicity in primary rat hepatocytes assessed as decrease in number of hepatocytes after 24 hrs; format: cell-based; set-up: scale not given: the % may be the effect or the level left
Hepatocyte [2] = assay: Cytotoxicity in primary rat hepatocytes assessed as increase in LDH release after 24 hrs; format: cell-based
SW480 [3] = assay: Cytotoxicity against human SW480 cells at 50 mM after 24 hrs; format: functional
How it was run: (§1)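 Human colon carcinoma SW480 cultures were exposed to spin traps at 10 to 100 mM for 24 h. Cytotoxicity was read as the dose-dependent loss in cell number. LDH released into the culture supernatant was also measured and expressed per cell as % of non-treated control. Apoptotic nuclei were stained to distinguish necrosis from apoptosis.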

SW480 [4] = assay: Cytotoxicity against human SW480 cells at 100 mM after 24 hrs; format: functional; how it was run: as §1

## CCOC(=O)C1(C)CC(C)C=[N+]1[O-] (stereo unspecified)
Hepatocyte [1]
  Activity: 60%
Hepatocyte [2]
  Activity: Active
SW480 [3]
  Activity: <25%

## CCOC(=O)C1(C)C(C)CC=[N+]1[O-] (stereo unspecified)
Hepatocyte [1]
  Activity: 60%
Hepatocyte [2]
  Activity: Active
SW480 [3]
  Activity: <25%

## CCCOC(=O)C1(C)CC(C)C=[N+]1[O-] (stereo unspecified)
SW480 [3]
  Activity: <25%

## CCCOC(=O)C1(C)C(C)CC=[N+]1[O-] (stereo unspecified)
SW480 [4]
  Activity: 95%

## CC1C=[N+]([O-])C(C)(C(=O)OC(C)C)C1 (stereo unspecified)
Hepatocyte [1]
  Activity: 60%
Hepatocyte [2]
  Activity: Active
SW480 [3]
  Activity: <25%
